Measurements taken from ChEMBL document CHEMBL4840310, “Discovery of novel 2,3,5-trisubstituted pyridine analogs as potent inhibitors of IL-1β via modulation of the p38 MAPK signaling pathway” (Eur J Med Chem, 2021).
Activity calls are given as the source filed them. The calls are words filed in the database; no cut-off is given here.

How the values were obtained:
[1] = Inhibition of LPS stimulated IL-1beta in human mococyte-derived macrophages cells preincubated for 2 hrs followed by LPS stimulation and measured after 6 hrs by ELISA; assay type: functional; conditions: Macrophage
How it was run: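 Human monocyte-derived macrophages stimulated with LPS; IL-1β secretion measured over 10 concentrations per compound, N = 2, to compute individual IC50 values; dexamethasone run in parallel as reference. Z-score reported.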

Macrophage [2] = assay: Inhibition of LPS stimulated IL-2 in human mococyte-derived macrophages cells at 1 uM preincubated for 2 hrs followed by LPS stimulation and measured after 6 hrs by ELISA; assay type: functional; conditions: time 8.0 hrs
Macrophage [3] = assay: Inhibition of LPS stimulated IL-4 in human mococyte-derived macrophages cells at 1 uM preincubated for 2 hrs followed by LPS stimulation and measured after 6 hrs by ELISA; assay type: functional; conditions: time 8.0 hrs
Macrophage [4] = assay: Inhibition of LPS stimulated IL-6 in human mococyte-derived macrophages cells at 1 uM preincubated for 2 hrs followed by LPS stimulation and measured after 6 hrs by ELISA; assay type: functional; conditions: time 8.0 hrs
Macrophage [5] = assay: Inhibition of LPS stimulated IL-8 in human mococyte-derived macrophages cells at 1 uM preincubated for 2 hrs followed by LPS stimulation and measured after 6 hrs by ELISA; assay type: functional; conditions: time 8.0 hrs
Macrophage [6] = assay: Inhibition of LPS stimulated GM-CSF in human mococyte-derived macrophages cells at 1 uM preincubated for 2 hrs followed by LPS stimulation and measured after 6 hrs by ELISA; assay type: functional; conditions: time 8.0 hrs
[7] = target: T1, Mitogen-activated protein kinase 14 (Homo sapiens, UniProt Q16539); assay: Binding affinity to p38 alpha MAPK (unknown origin) assessed as association constant by surface plasmon resonance imaging
[8] = Tmax in Wistar rat at 65 mg/kg, po administered as single dose; assay type: ADME, organism-based; conditions: in vivo
How it was run: (§1)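 Female Wistar rats, 8 weeks old, given a single oral 65 mg/kg dose in PEG400/Kolliphor HS 15 (70/30 v/v); plasma drug levels sampled over time (N = 9). Tmax taken from the curve; two-compartment fit with first-order terminal elimination gave distribution and elimination half-lives.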

[9] = Half life in Wistar rat 65 mg/kg, po administered as single dose; assay type: ADME, organism-based; conditions: in vivo; how it was run: as §1
[10] = Elimination half life in Wistar rat 65 mg/kg, po administered as single dose; assay type: ADME, organism-based; conditions: in vivo, read-out: beta t1/2 (converted); how it was run: as §1
Mus musculus [11] = assay: Anti-inflammatory activity in po dosed Balb/c mouse assessed as inhibition of stimulated IL-1beta secretion in brain after 4 hrs by ELISA; assay type: functional, organism-based; conditions: dose 10-20 mg/kg
Mus musculus [12] = assay: Anti-inflammatory activity in po dosed Balb/c mouse assessed as inhibition of stimulated IL-1beta secretion in lung after 4 hrs by ELISA; assay type: functional, organism-based; conditions: dose 10-20 mg/kg
Mus musculus [13] = assay: Anti-inflammatory activity in po dosed Balb/c mouse assessed as inhibition of stimulated IL-1beta secretion in liver after 4 hrs by ELISA; assay type: functional, organism-based; conditions: dose 10-20 mg/kg
Mus musculus [14] = assay: Anti-inflammatory activity in Balb/c mouse assessed as inhibition of stimulated IL-1beta secretion in plasma at 10 mg/kg, po after 4 hrs by ELISA; assay type: functional, organism-based
How it was run: (§2)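 Male BALB/c mice dosed orally with 10 or 20 mg/kg compound (DMSO stock, then 5% TPGS in PBS), vehicle controls. LPS O111:B4 0.33 mg/kg i.p. in saline given 2 h after treatment. Blood drawn retro-orbitally into heparin tubes 4 h post-LPS; plasma IL-1β by ELISA read at 450 nm.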

Mus musculus [15] = assay: Anti-inflammatory activity in Balb/c mouse assessed as inhibition of stimulated IL-1beta secretion in plasma at 20 mg/kg, po after 4 hrs by ELISA; assay type: functional, organism-based; how it was run: as §2
[16] = target: T1, Mitogen-activated protein kinase 14; assay: Binding affinity to p38 alpha MAPK (unknown origin) assessed as dissociation rate constant by surface plasmon resonance imaging

T1 sequence (Q16539 whole entry): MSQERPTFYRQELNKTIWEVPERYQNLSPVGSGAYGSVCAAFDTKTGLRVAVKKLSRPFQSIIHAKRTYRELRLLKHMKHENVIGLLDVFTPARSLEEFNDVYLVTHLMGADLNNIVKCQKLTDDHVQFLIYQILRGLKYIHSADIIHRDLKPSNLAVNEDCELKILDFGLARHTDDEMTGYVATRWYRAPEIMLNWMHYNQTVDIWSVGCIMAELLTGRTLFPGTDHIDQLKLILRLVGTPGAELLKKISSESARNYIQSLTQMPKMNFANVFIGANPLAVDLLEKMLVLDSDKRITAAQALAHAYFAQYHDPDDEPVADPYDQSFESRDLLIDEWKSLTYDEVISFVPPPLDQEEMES

IC50 [1] [µM] | Structure (SMILES) | other results
1.1 | CCOc1ccc(Oc2cc(S(=O)(=O)N(C)C)cnc2N2CCC(Oc3ccc(Cl)nn3)CC2)cc1 | –
0.0128 | CN(C)S(=O)(=O)c1cnc(N2CCC(Oc3ccc(Cl)cc3)CC2)c(Nc2ccc3oc(CO)cc3c2)c1 | –
0.028 | CN(C)S(=O)(=O)c1cnc(N2CCC(Oc3ccc(Cl)cc3)CC2)c(Oc2ccc3c(c2)CCO3)c1 | –
4 | CCOc1ccc(Oc2cc(S(=O)(=O)N(C)C)cnc2N2CCC(Oc3ccc(Cl)nc3)CC2)cc1 | –
0.337 | CCOc1ccc(Oc2cc(S(=O)(=O)N(C)C)cnc2N2CCC(Oc3ccc(C(N)=O)nc3)CC2)cc1 | –
> 10 | CCOc1ccc(Oc2cc(S(=O)(=O)N(C)C)cnc2N2CCN(Cc3ccc(Cl)cc3)CC2)cc1 | –
0.027 | CN(C)S(=O)(=O)c1cnc(N2CCC(Oc3ccc(Cl)cc3)CC2)c(-c2ccc3c(c2)CCO3)c1 | –
0.029 | CN(C)S(=O)(=O)c1cnc(N2CCC(Oc3ccc(Cl)cc3)CC2)c(Nc2ccc3c(c2)CCO3)c1 | –
> 10 | CCC(=O)c1ccc(Nc2cc(S(=O)(=O)N(C)C)cnc2N2CCC(Oc3ccc(Cl)cc3)CC2)cc1 | –
> 10 | CN(C)S(=O)(=O)c1cnc(N2CCC(Oc3ccc(Cl)cc3)CC2)c(Oc2ccc(OCCO)cc2)c1 | –
> 10 | CCOc1ccc(Oc2cc(S(=O)(=O)N(C)C)cnc2N2CCN(Cc3ccc(Cl)nc3)CC2)cc1 | –
> 10 | CCC(=O)c1ccc(-c2cc(S(=O)(=O)N(C)C)cnc2N2CCC(Oc3ccc(Cl)cc3)CC2)cc1 | –
0.121 | CN(C)S(=O)(=O)c1cnc(N2CCC(Oc3ccc(Cl)cc3)CC2)c(Nc2ccc3c(c2)OCO3)c1 | –
> 10 | CCOc1ccc(Nc2cc(S(=O)(=O)N(C)C)cnc2N2CCC(Oc3ccc(Cl)cc3)CC2)cc1 | –
0.028 | CCOc1ccc(Oc2cc(S(=O)(=O)N(C)C)cnc2N2CCC(Oc3ccc(Cl)cc3)CC2)cc1 | inhibition (Macrophage [2]): Active; inhibition (Macrophage [3]): Active; inhibition (Macrophage [4]): Active; inhibition (Macrophage [5]): Active; inhibition (Macrophage [6]): Active; Ka [7]: 2.08 10^4/M/s; Tmax [8]: 1 h; half-life [9]: 2.1 h; half-life [10]: 9 h; Activity (Mus musculus [11]): Dose-Dependent Effect; Activity (Mus musculus [12]): Dose-Dependent Effect; Activity (Mus musculus [13]): Dose-Dependent Effect; Activity (Mus musculus [14]): Active; Activity (Mus musculus [15]): Active; koff [16]: 2.48 10^-4/s
> 10 | CCCOc1ccc(Nc2cc(S(=O)(=O)N(C)C)cnc2N2CCC(Oc3ccc(Cl)cc3)CC2)cc1 | –
